From ChEMBL document CHEMBL5653606 (J Pharmacol Exp Ther, 2011)
Calls of active or inactive are those of the source.

Tests used:
[1] = tested on: Mus musculus; test: In vivo inhibition of rhodamine-azide tagged FAAH expressed in mouse brain at 10 mg/kg, po by CC-ABPP method based in-gel fluorescence scanning analysis; assay type: functional, organism-based
[2] = tested on: Mus musculus; test: Antinociceptive activity in C57BL6/J mouse assessed as effect in body temperature at 1 to 10 mg/kg, po administered for 4 hrs; assay type: functional, organism-based; details: dose 1-10 mg/kg
How it was run: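 Male C57BL/6J mice, 7 weeks old, n = 8/group, dosed orally at 1 or 10 mg/kg in PEG 300 (4 ml/kg). Tetrad tested 4 h postdose: locomotor activity, tail-immersion thermal nociception, catalepsy (assessed 60 s), body temperature. Means ± S.E.M. versus vehicle.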

[3] = target: T1, Fatty-acid amide hydrolase 1 (Rattus norvegicus) (UniProt P97612); test: In vivo inhibition of FAAH in CFA induced Sprague-Dawley rat WBC at 0.1 to 10 mg/kg, po relative to control; assay type: functional, organism-based; details: dose 0.1-10 mg/kg
T1 sequence (whole entry): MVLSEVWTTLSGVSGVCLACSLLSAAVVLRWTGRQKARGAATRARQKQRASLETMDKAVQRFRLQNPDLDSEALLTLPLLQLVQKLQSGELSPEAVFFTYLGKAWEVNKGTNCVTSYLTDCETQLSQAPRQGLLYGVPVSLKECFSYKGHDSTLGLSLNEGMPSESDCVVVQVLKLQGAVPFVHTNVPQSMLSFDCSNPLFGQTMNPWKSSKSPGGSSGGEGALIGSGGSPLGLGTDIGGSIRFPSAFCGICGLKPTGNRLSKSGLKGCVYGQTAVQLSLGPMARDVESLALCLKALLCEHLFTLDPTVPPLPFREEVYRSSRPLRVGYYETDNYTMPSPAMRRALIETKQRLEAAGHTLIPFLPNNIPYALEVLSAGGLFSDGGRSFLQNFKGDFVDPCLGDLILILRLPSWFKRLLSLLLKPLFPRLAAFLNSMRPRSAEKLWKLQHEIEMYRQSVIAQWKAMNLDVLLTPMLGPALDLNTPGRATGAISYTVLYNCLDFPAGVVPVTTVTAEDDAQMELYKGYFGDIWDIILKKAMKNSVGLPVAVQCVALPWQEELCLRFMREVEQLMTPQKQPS
How it was run: (§1)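 Brain and blood leukocyte membrane fractions from CFA rats after oral dosing. FAAH activity measured with 3H-labeled AEA substrate, quantifying released 3H-ethanolamine; n = 3 rats/group. Time course sampled at 1, 2, 4, 8, 24 h after 1 mg/kg.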

[4] = target: T2, Fatty-acid amide hydrolase 1 (Mus musculus) (UniProt O08914); test: Inhibition of FAAH in mouse brain at 10 uM in presence of FP-rhodamine by competitive activity-based protein profiling method; assay type: tissue-based
T2 sequence (whole entry): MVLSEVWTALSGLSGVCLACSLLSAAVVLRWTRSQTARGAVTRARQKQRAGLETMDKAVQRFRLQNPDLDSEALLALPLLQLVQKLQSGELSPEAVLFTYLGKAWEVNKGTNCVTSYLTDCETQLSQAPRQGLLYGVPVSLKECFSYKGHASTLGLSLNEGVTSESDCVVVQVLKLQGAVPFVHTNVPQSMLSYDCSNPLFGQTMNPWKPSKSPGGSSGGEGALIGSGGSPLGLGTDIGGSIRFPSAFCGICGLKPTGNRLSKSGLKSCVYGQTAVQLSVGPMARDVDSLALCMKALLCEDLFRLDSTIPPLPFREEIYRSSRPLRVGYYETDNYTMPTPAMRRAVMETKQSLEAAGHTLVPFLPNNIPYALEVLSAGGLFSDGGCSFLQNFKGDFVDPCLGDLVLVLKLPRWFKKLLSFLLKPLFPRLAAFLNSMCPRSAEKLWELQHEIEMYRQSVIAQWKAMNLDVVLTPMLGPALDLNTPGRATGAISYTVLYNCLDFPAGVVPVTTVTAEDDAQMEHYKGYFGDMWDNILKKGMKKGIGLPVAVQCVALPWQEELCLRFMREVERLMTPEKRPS
How it was run: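 Competitive ABPP on human and mouse brain, liver and heart proteomes (membrane and soluble fractions), exposed to compound at 10 or 100 μM or to DMSO. Serine hydrolases were then labeled with FP-rhodamine. Gels were read by fluorescence scanning, and loss of band labeling (FAAH or other hydrolases by kDa) was judged.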

[5] = target: T3, Fatty-acid amide hydrolase 1 (Homo sapiens, UniProt O00519); test: Inhibition of human FAAH assessed as kinact/Ki ratio incubated for 1 min in presence of glutamate dehydrogenase by 384-well format microplate reader assay
T3 sequence (O00519 whole entry): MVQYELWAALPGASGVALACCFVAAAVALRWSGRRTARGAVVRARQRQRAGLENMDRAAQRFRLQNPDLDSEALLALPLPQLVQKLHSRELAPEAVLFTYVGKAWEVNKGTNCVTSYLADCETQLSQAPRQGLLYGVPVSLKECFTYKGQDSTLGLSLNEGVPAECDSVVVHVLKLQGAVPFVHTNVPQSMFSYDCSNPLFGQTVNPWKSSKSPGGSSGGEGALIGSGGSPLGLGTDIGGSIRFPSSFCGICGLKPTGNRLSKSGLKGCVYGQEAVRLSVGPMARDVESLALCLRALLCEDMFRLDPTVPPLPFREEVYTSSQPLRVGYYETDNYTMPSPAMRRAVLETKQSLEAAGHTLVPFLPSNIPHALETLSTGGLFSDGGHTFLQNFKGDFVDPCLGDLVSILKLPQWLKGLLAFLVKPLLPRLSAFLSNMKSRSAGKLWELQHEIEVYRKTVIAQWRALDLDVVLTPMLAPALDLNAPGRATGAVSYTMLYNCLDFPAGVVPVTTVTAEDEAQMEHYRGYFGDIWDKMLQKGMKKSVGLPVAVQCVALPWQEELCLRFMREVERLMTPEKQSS

[6] = Plasma concentration in rat at 1 mg/kg, po administered for 4 hrs by LC/MS analysis; assay type: ADME, organism-based
How it was run: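 Male Sprague-Dawley rats received a single oral dose of 1 mg/kg. Plasma (ng/ml) and brain (ng/g tissue) drug levels were measured at 1, 2, 4, 8 and 24 h after dosing.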

[7] = target: T4, Fatty-acid amide hydrolase 1 (Rattus norvegicus, UniProt P97612); test: Inhibition of rat FAAH assessed as kinact/Ki ratio incubated for 1 min in presence of glutamate dehydrogenase by 384-well format microplate reader assay
T4 sequence (P97612 whole entry): T1 sequence (whole entry)

[8] = target: T1, Fatty-acid amide hydrolase 1 (Rattus norvegicus); test: In vivo inhibition of FAAH in CFA induced Sprague-Dawley rat brain at 1 mg/kg, po measured for 1 to 24 hrs; assay type: functional, organism-based; details: time 1-24 hrs; how it was run: as §1
[9] = Plasma concentration in CFA induced Sprague-Dawley rat at 0.1 mg/kg, po by LC/MS analysis; assay type: ADME, organism-based; details: in vivo
[10] = tested on: Rattus norvegicus; test: Antihyperalgesic activity in MIA induced Sprague-Dawley rat assessed as increased joint compression thresholds at 0.3 mg/kg, po administered once daily for 3 consecutive days and measured after 2 to 4 hrs; assay type: functional, organism-based; details: time 3.0 day
How it was run: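 Male Sprague-Dawley rats (220–270 g), isoflurane-anesthetized, given 2 mg MIA in 0.9% saline (50 μl) intra-articular into the knee. From day 14, oral dosing at 10 ml/kg once daily for 3 days in 4% 2-hydroxypropyl-β-cyclodextrin/1% ethanol in 0.01 M HCl. Celecoxib 30 mg/kg in 0.5% methylcellulose twice daily. Joint compression threshold by digital Randall-Selitto at 2 and 4 h postdose on days 1 and 3; n = 10/group.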

- inhibition [3]: 98%
- inhibition [4]: Active
- IC50 [5]: 0.0504 µM
- concentration at 4 h [6]: 540 nM
- IC50 [7]: 0.0431 µM
- inhibition [8]: Active
- concentration [9]: 34.7 nM
Compound: O=C(Nc1cccnn1)N1CCC(=Cc2cccc(Oc3ccc(C(F)(F)F)cn3)c2)CC1
- inhibition [1]: Active
- Activity [2]: Non-Toxic
- Activity [10]: Active
